How the values were obtained:
[1] = target: T1, 3-hydroxy-3-methylglutaryl-coenzyme A reductase (Rattus norvegicus, UniProt P51639); experiment: Inhibition of HMG-CoA reductase in Sprague-Dawley rat liver microsomes using [14C]HMG-CoA as substrate preincubated for 0.5 hrs before substrate addition measured after 0.75 hrs by beta scintillation counting; set-up: species or system Microsome
T1 sequence (P51639 whole entry): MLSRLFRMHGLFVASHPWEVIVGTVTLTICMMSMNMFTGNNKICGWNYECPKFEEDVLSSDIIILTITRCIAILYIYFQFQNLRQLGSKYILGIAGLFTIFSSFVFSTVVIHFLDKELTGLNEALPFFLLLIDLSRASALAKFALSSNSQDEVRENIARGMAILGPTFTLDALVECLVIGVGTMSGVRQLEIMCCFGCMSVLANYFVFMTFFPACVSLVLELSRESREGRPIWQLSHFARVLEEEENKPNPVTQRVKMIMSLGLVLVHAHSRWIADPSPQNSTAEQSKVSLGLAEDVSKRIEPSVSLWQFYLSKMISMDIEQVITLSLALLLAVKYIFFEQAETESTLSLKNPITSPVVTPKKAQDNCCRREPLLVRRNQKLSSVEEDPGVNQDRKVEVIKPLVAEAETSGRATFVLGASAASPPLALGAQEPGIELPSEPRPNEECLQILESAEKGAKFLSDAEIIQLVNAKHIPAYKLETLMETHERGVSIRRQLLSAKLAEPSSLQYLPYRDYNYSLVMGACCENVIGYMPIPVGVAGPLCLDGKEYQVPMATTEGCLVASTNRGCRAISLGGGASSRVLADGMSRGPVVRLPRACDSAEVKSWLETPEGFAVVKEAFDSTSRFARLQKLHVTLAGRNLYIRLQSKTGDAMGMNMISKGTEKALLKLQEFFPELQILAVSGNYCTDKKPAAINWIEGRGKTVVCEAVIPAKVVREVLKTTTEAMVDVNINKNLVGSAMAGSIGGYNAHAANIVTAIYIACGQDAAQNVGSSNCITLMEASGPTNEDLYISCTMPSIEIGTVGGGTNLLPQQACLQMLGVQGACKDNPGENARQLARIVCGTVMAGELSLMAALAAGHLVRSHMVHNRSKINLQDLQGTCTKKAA
Procedure, shortened: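 Enzyme inhibition was measured in an HMG-CoA reductase preparation from rat microsomes. IC50 is reported as mean ± SEM of n ≥ 2 independent determinations.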

Syrian golden hamster [2] = experiment: Inhibition of cholesterol synthesis in golden syrian hamster assessed as reduction of [14C]-cholesterol level at 10 mg/kg, po followed by 3 hrs after treated with 80 uCi, ip of [14C]-sodium acetate measured after 5 hrs by liquid scintillation counting relative to control; assay type: functional; conditions: Mesocricetus auratus
Procedure, shortened: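 Separate hamster groups dosed po at 10 mg/kg at t = 0 h. 14C sodium acetate ip at t = 3 h, blood 14C cholesterol at t = 5 h. Percent change vs untreated controls, n = 8/group.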

L6 [3] = experiment: Inhibition of cholesterol synthesis in rat L6 cells assessed as reduction of [14C]-cholesterol level using [14C]-acetic acid preincubated for 3 hrs before addition of [14C]-acetic acid by scintillation counting; assay type: functional, cell-based
Procedure, shortened: (§1)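 Cholesterol synthesis inhibition measured in rat hepatocytes and rat myocyte cell line, giving IC50 for each. Mean ± SEM of n ≥ 2 independent determinations.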

[4] = Lipophilicity, log D of the compound at pH 7.4 by shake flask method; assay type: physicochemical; conditions: buffer
Procedure, shortened: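 Log D at pH 7.4 by shake flask.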

L6 [5] = experiment: Selectivity ratio of IC50 for cholesterol synthesis in rat L6 cells to IC50 for cholesterol synthesis in rat hepatocytes
Syrian golden hamster [6] = experiment: Inhibition of cholesterol synthesis in golden syrian hamster assessed as reduction of [14C]-cholesterol level at 10 mg/kg, po followed by 2 hrs after treated with 80 uCi, ip of [14C]-sodium acetate measured after 4 hrs by liquid scintillation counting relative to control; assay type: functional; conditions: Mesocricetus auratus
Procedure, shortened: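 Hamsters dosed po at 10 mg/kg at t = 0 h. Intraperitoneal 14C sodium acetate at t = 2 h, blood drawn at t = 4 h for 14C cholesterol. Percent inhibition vs untreated controls, n = 8/group.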

Hepatocyte = experiment: Inhibition of cholesterol synthesis in rat hepatocytes assessed as reduction of [14C]-cholesterol level using [14C]-acetic acid preincubated for 4 hrs before addition of [14C]-acetic acid by liquid scintillation counting; assay type: functional, cell-based; procedure, shortened: as §1

O=C(O)C[C@H](O)C[C@H](O)CCn1c(-c2ccc(F)cc2)nc(C(=O)NCc2ccccc2F)c1C1CC1
IC50 [1]: 1.5 nM
inhibition in vivo at 10 mg/kg (Syrian golden hamster [2]): -4%
IC50 (L6 [3]): 27200 nM
logD [4]: 0.08

CCc1c(C(=O)NCc2ccccc2)nc(-c2ccc(F)cc2)n1CC[C@@H](O)C[C@@H](O)CC(=O)O
IC50 [1]: 123 nM

Cc1c(C(=O)NCc2ccccc2)nc(-c2ccc(F)cc2)n1CC[C@@H](O)C[C@@H](O)CC(=O)O
IC50 [1]: 94 nM

CCCc1c(C(=O)NCc2ccccc2)nc(-c2ccc(F)cc2)n1CC[C@@H](O)C[C@@H](O)CC(=O)O
IC50 [1]: 26 nM

CC(C)c1c(C(=O)NCc2ccccc2)nc(-c2ccc(F)cc2)n1CC[C@@H](O)C[C@@H](O)CC(=O)[O-].[Na+]
Ratio IC50 (L6 [5]): 10100
inhibition in vivo at 10 mg/kg (Syrian golden hamster [6]): -53%
inhibition in vivo at 10 mg/kg (Syrian golden hamster [2]): -7%
logD [4]: 0.64

O=C([O-])C[C@H](O)C[C@H](O)CCn1c(-c2ccc(F)cc2)nc(C(=O)NCc2ccccc2)c1C1CC1.[Na+]
Ratio IC50 (L6 [5]): 3160
inhibition in vivo at 10 mg/kg (Syrian golden hamster [6]): -58%
IC50 [1]: 1.4 nM
IC50 (L6 [3]): 632 nM
IC50 (Hepatocyte): 0.2 nM
logD [4]: 0.03

Cc1ccc(CNC(=O)c2nc(-c3ccc(F)cc3)n(CC[C@@H](O)C[C@@H](O)CC(=O)[O-])c2C2CC2)cc1.[Na+]
Ratio IC50 (L6 [5]): 1780
inhibition in vivo at 10 mg/kg (Syrian golden hamster [6]): -79%
IC50 [1]: 1.7 nM
inhibition in vivo at 10 mg/kg (Syrian golden hamster [2]): -36%
IC50 (L6 [3]): 178 nM
IC50 (Hepatocyte): 0.1 nM
logD [4]: 0.45

Cc1cccc(CNC(=O)c2nc(-c3ccc(F)cc3)n(CC[C@@H](O)C[C@@H](O)CC(=O)[O-])c2C2CC2)c1.[Na+]
Ratio IC50 (L6 [5]): 1770
inhibition in vivo at 10 mg/kg (Syrian golden hamster [6]): -54%
IC50 [1]: 7.2 nM
inhibition in vivo at 10 mg/kg (Syrian golden hamster [2]): -50%
IC50 (L6 [3]): 532 nM
IC50 (Hepatocyte): 0.3 nM
logD [4]: 0.47

Cc1ccccc1CNC(=O)c1nc(-c2ccc(F)cc2)n(CC[C@@H](O)C[C@@H](O)CC(=O)[O-])c1C1CC1.[Na+]
Ratio IC50 (L6 [5]): 48500
IC50 [1]: 4.9 nM
inhibition in vivo at 10 mg/kg (Syrian golden hamster [2]): 0%
IC50 (L6 [3]): 4850 nM
IC50 (Hepatocyte): 0.1 nM
logD [4]: 0.44

COc1ccc(CNC(=O)c2nc(-c3ccc(F)cc3)n(CC[C@@H](O)C[C@@H](O)CC(=O)[O-])c2C2CC2)cc1.[Na+]
Ratio IC50 (L6 [5]): 32000
inhibition in vivo at 10 mg/kg (Syrian golden hamster [6]): -60%
IC50 [1]: 1.2 nM
IC50 (L6 [3]): 6400 nM
IC50 (Hepatocyte): 0.2 nM
logD [4]: 0.02

COc1cccc(CNC(=O)c2nc(-c3ccc(F)cc3)n(CC[C@@H](O)C[C@@H](O)CC(=O)[O-])c2C2CC2)c1.[Na+]
Ratio IC50 (L6 [5]): 2960
inhibition in vivo at 10 mg/kg (Syrian golden hamster [6]): -53%
IC50 [1]: 1.2 nM
inhibition in vivo at 10 mg/kg (Syrian golden hamster [2]): -42%
IC50 (L6 [3]): 538 nM
IC50 (Hepatocyte): 0.2 nM
logD [4]: 0.11

COc1ccccc1CNC(=O)c1nc(-c2ccc(F)cc2)n(CC[C@@H](O)C[C@@H](O)CC(=O)[O-])c1C1CC1.[Na+]
Ratio IC50 (L6 [5]): 107000
IC50 [1]: 7 nM
IC50 (L6 [3]): 10700 nM
IC50 (Hepatocyte): 0.1 nM
logD [4]: 0.16

O=C([O-])C[C@H](O)C[C@H](O)CCn1c(-c2ccc(F)cc2)nc(C(=O)NCc2ccc(F)cc2)c1C1CC1.[Na+]
Ratio IC50 (L6 [5]): 2310
IC50 [1]: 3.4 nM
inhibition in vivo at 10 mg/kg (Syrian golden hamster [2]): 0%
IC50 (L6 [3]): 1620 nM
IC50 (Hepatocyte): 0.7 nM
logD [4]: 0.17

O=C([O-])C[C@H](O)C[C@H](O)CCn1c(-c2ccc(F)cc2)nc(C(=O)NCc2ccc(F)c(F)c2)c1C1CC1.[Na+]
Ratio IC50 (L6 [5]): 5560
IC50 [1]: 1.2 nM
inhibition in vivo at 10 mg/kg (Syrian golden hamster [2]): -8%
IC50 (L6 [3]): 2780 nM
IC50 (Hepatocyte): 0.5 nM

O=C([O-])C[C@H](O)C[C@H](O)CCn1c(-c2ccc(F)cc2)nc(C(=O)NCc2ccc(F)cc2F)c1C1CC1.[Na+]
Ratio IC50 (L6 [5]): 24350
inhibition in vivo at 10 mg/kg (Syrian golden hamster [6]): -46%
IC50 [1]: 1.2 nM
IC50 (L6 [3]): 4870 nM
IC50 (Hepatocyte): 0.2 nM

Cc1ccc(CNC(=O)c2nc(-c3ccc(F)cc3)n(CC[C@@H](O)C[C@@H](O)CC(=O)[O-])c2C2CC2)cc1F.[Na+]
Ratio IC50 (L6 [5]): 2240
IC50 [1]: 4.1 nM
IC50 (L6 [3]): 224 nM
IC50 (Hepatocyte): 0.1 nM
logD [4]: 0.69

COc1ccc(CNC(=O)c2nc(-c3ccc(F)cc3)n(CC[C@@H](O)C[C@@H](O)CC(=O)[O-])c2C2CC2)cc1F.[Na+]
Ratio IC50 (L6 [5]): 4450
inhibition in vivo at 10 mg/kg (Syrian golden hamster [6]): -36%
IC50 [1]: 3.7 nM
inhibition in vivo at 10 mg/kg (Syrian golden hamster [2]): 0%
IC50 (L6 [3]): 890 nM
IC50 (Hepatocyte): 0.2 nM

NC(=O)c1ccc(CNC(=O)c2nc(-c3ccc(F)cc3)n(CC[C@@H](O)C[C@@H](O)CC(=O)[O-])c2C2CC2)cc1.[Na+]
Ratio IC50 (L6 [5]): > 250000
IC50 [1]: 7.2 nM
inhibition in vivo at 10 mg/kg (Syrian golden hamster [2]): 0%
IC50 (L6 [3]): > 100000 nM
IC50 (Hepatocyte): 0.4 nM
logD [4]: -1.1

CN(C)S(=O)(=O)c1ccc(CNC(=O)c2nc(-c3ccc(F)cc3)n(CC[C@@H](O)C[C@@H](O)CC(=O)[O-])c2C2CC2)cc1.[Na+]
Ratio IC50 (L6 [5]): > 200000
IC50 [1]: 4.9 nM
inhibition in vivo at 10 mg/kg (Syrian golden hamster [2]): 0%
IC50 (L6 [3]): > 100000 nM
IC50 (Hepatocyte): 0.5 nM
logD [4]: -0.46

Source: ChEMBL document CHEMBL1781963, “Discovery of novel hepatoselective HMG-CoA reductase inhibitors for treating hypercholesterolemia: a bench-to-bedside case study on tissue selective drug distribution” (Bioorg Med Chem Lett, 2011)
